Measurements from different studies.
Compare with care: the assays were run in different laboratories.
Organism: Micrococcus luteus
Effect on: microbial growth

`CC1(C)S[C@@H]2[C@H](NC(=O)[C@H](N)c3ccccc3)C(=O)N2[C@H]1C(=O)O` gave an MIC of 0.13 µg/mL (broth dilution; ML01).
The MIC of `O=C(O)CN1C(=O)/C(=C/c2ccc(-c3ccc(N(c4ccccc4)c4ccccc4)cc3)cc2)SC1=S` is reported as 0.98 µg/mL (broth dilution; ATCC10240).
For `CC(=O)NCN1N=C(C)C(=NNn2c(-c3ccccc3)nc3ccccc3c2=O)C1=O`, the MIC was 59.9 µM (broth dilution; 24 h).
`O=C1NC(=S)N/C1=C\c1ccc(-c2ccc(N(c3ccccc3)c3ccccc3)cc2)c2ccccc12` gave an MIC of greater than 1000 µg/mL (broth dilution; ATCC10240).
`C/C=C(\C)c1cc(O)c(C)c(OC(=O)c2c(C)cc(O)c(Cl)c2O)c1` gave an MIC of 4 µg/mL (broth dilution; ML01).
`CC1=NN(CNc2ccccn2)C(=O)C1=NNn1c(-c2ccccc2)nc2ccccc2c1=O` gave an MIC of 110 µM (broth dilution; 24 h).
The MIC of `O=C1NC(=S)S/C1=C\c1ccc(-c2ccc(N(c3ccccc3)c3ccccc3)cc2)cc1` is reported as 31.1 µg/mL (broth dilution; ATCC10240).
`CN(C)[C@@H]1C(O)=C(C(N)=O)C(=O)[C@@]2(O)C(O)=C3C(=O)c4c(O)cccc4[C@@](C)(O)[C@H]3C[C@@H]12` has an MIC of 2 µg/mL.
`CC1=NN(CNC(=O)c2ccccn2)C(=O)C1=NNn1c(-c2ccccc2)nc2ccccc2c1=O` gave an MIC of 52 µM (broth dilution; 24 h).
The MIC of `C/C=C(\C)c1cc(OC(=O)c2c(C)c(Cl)c(O)c(Cl)c2O)c(C)c(O)c1C(=O)O` is reported as 64 µg/mL (broth dilution; ML01).
